Reference: ChEMBL document CHEMBL1124429, “Heterocyclic analogues of benzamide antiarrhythmic agents” (J Med Chem, 1989)
Values joined by “and” are separate entries in the source; they are usually repeats but may differ in a detail not shown here. Equal values may be shown once. Values belong to the compound of their own block, whether it stands above or below them.

Legend:
Canis familiaris [1] = species on record: Canis familiaris; assay: Percent change from control in the rate of rise of phase 0 of the action potential at 10 uM concentration on Canine Purkinje fibers.; value ranges from -17.0-2.0; set-up: species or system Canis lupus familiaris, Purkinje fiber; settings: dog, in vitro
Canis familiaris [2] = species on record: Canis familiaris; assay: Maximum Percent change from control in the rate of rise of phase 0 of the action potential at 0.1 uM concentration on Canine Purkinje fibers.; set-up: species or system Canis lupus familiaris, Purkinje fiber
In short: (§1)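 Isolated canine Purkinje fibers were superfused with physiological saline gassed with 95% O2/5% CO2 (pH 7.35–7.40) at 36 ± 0.5 °C. Paced at 1.0 Hz with 2-ms pulses at twice diastolic threshold. After up to 1 h stabilization, compounds were tested over 10^-8 to 10^-3 M, 30 min per concentration, one compound per fiber, with vehicle controls. Intracellular microelectrodes (3 M KCl) recorded Vmax and APD95; maximum percent change from control is reported with its concentration.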

Canis familiaris [3] = species on record: Canis familiaris; assay: Maximum Percent change from control in the rate of rise of phase 0 of the action potential at 100 uM concentration on Canine Purkinje fibers.; type: Canis lupus familiaris, Purkinje fiber; settings: dog, in vitro; in short: as §1
Canis familiaris [4] = species on record: Canis familiaris; assay: Maximum Percent change from control in the rate of rise of phase 0 of the action potential at 10 uM concentration on Canine Purkinje fibers.; type: functional, Canis lupus familiaris, Purkinje fiber; settings: dog, in vitro; in short: as §1
Canis familiaris [5] = species on record: Canis familiaris; assay: Maximum percent change in conduction time (CT) at 0.1 uM concentration tested on Canine ventricular muscle fibre; type: functional, Canis lupus familiaris, Muscle tissue
In short: (§2)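 Canine right ventricular papillary muscle strips were superfused at 36 ± 0.5 °C with saline gassed with 95% O2/5% CO2. Diastolic threshold was found with 2-ms stimuli at 4000 ms cycle length, then pacing at 4× threshold for 60 min equilibration. FRP was measured at 1000 ms cycle length by S1-S2 premature stimulus after every tenth S1. Conduction time came from a bipolar electrogram. Various compound concentrations were tested, one compound per strip, with vehicle controls. Percent change from control was taken at 10 µM, or the maximum change with its concentration; for N ≥ 3, mean with range.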

Canis familiaris [6] = species on record: Canis familiaris; assay: Maximum percent change in conduction time (CT) at 1 uM concentration tested on Canine ventricular muscle fibre; type: functional, Canis lupus familiaris, Muscle tissue; in short: as §2
Canis familiaris [7] = species on record: Canis familiaris; assay: Percent change from control in conduction time (CT) at 10 uM concentration tested on Canine ventricular muscle fibre.; M is minimal(<10% change in CT); type: functional; settings: Canis lupus familiaris, Muscle tissue; in short: as §2
Canis familiaris [8] = species on record: Canis familiaris; assay: Maximum percent change in repolarization at 100 uM concentration on Canine Purkinje fibers.; type: functional, Canis lupus familiaris, Purkinje fiber; in short: as §1
Canis familiaris [9] = species on record: Canis familiaris; assay: Maximum percent change in repolarization at 30 uM concentration on Canine Purkinje fibers.; type: functional, Canis lupus familiaris, Purkinje fiber; in short: as §1
Canis familiaris [10] = species on record: Canis familiaris; assay: Percent change in repolarization at 10 Purkinje fibers.; value ranges from -1-49; type: functional, Canis lupus familiaris, Purkinje fiber
In short: (§3)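 Canine Purkinje fibers were held in oxygenated (95% O2–5% CO2) physiological saline, pH 7.35–7.40, at 36 ± 0.5 °C and paced at 1.0 Hz with 2-ms pulses at twice diastolic threshold. Intracellular microelectrodes (3 M KCl) recorded Vmax and APD95 simultaneously. After up to 1 h of stabilization, compounds were tested from 10^-8 to 10^-3 M with 30 min per concentration. One compound per fiber, with vehicle controls. For N ≥ 3, values are the mean with the range.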

Canis familiaris [11] = species on record: Canis familiaris; assay: Maximum percent change in functional refractory period (FRP) at 10 uM on Canine ventricular muscle fibre.; set-up: species or system Canis lupus familiaris, Muscle tissue; in short: as §2
Canis familiaris [12] = species on record: Canis familiaris; assay: Percent change from control in the functional refractory period (FRP) at 10 uM concentration on Canine ventricular muscle fibre.; set-up: species or system Canis lupus familiaris, Muscle tissue; in short: as §2
Cavia porcellus [13] = species on record: Cavia porcellus; assay: Concentration of compound ( ) which gives a 20% decrease in contractile force was tested on papillary muscle of guinea pig, activity was expressed as EC-20.; NR is not reached.; type: functional; settings: Muscle tissue
In short: (§4)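 Contractile force measured in an isolated cardiac muscle preparation. Value is the concentration giving a 20% decrease in force of contraction. NR marks that this decrease was not reached. Values come from individual experiments; for N ≥ 3, the mean is given with the range.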

Canis familiaris [14] = species on record: Canis familiaris; assay: Percent change from control in the rate of rise of phase 0 of the action potential at 10 uM concentration on Canine Purkinje fibers.; value ranges from -17 - -7; type: organism-based, Canis lupus familiaris, Purkinje fiber; settings: dog, in vitro
Canis familiaris [15] = species on record: Canis familiaris; assay: Maximum Percent change from control in the rate of rise of phase 0 of the action potential at 30 uM concentration on Canine Purkinje fibers.; set-up: species or system Canis lupus familiaris, Purkinje fiber; settings: dog, in vitro; in short: as §1
Canis familiaris [16] = species on record: Canis familiaris; assay: Maximum percent change in conduction time (CT) at 10 uM concentration tested on Canine ventricular muscle fibre; type: functional, Canis lupus familiaris, Muscle tissue; in short: as §2
Canis familiaris [17] = species on record: Canis familiaris; assay: Percent change from control in conduction time (CT) at 10 uM concentration tested on Canine ventricular muscle fibre.; type: functional, Canis lupus familiaris, Muscle tissue; in short: as §2
Canis familiaris [18] = species on record: Canis familiaris; assay: Percent change in repolarization at 10 Purkinje fibers.; value ranges from -19 - 1; type: functional, Canis lupus familiaris, Purkinje fiber; in short: as §3
Canis familiaris [19] = species on record: Canis familiaris; assay: Maximum percent change in functional refractory period (FRP) at 1 uM on Canine ventricular muscle fibre.; set-up: species or system Canis lupus familiaris, Muscle tissue; in short: as §2
Canis familiaris [20] = species on record: Canis familiaris; assay: Percent change from control in the functional refractory period (FRP) at 10 uM conc. on Canine ventricular muscle fibre.; set-up: species or system Canis lupus familiaris, Muscle tissue; in short: as §2
Canis familiaris [21] = species on record: Canis familiaris; assay: Maximum percent change in functional refractory period (FRP) at 100 uM on Canine ventricular muscle fibre.; set-up: species or system Canis lupus familiaris, Muscle tissue; in short: as §2
Cavia porcellus [22] = species on record: Cavia porcellus; assay: Concentration of compound which gives a 20% decrease in contractile force was tested on papillary muscle of guinea pig, activity was expressed as EC-20.; type: functional; settings: Muscle tissue; in short: as §4
Canis familiaris [23] = species on record: Canis familiaris; assay: Percent change from control in the rate of rise of phase 0 of the action potential at 10 uM concentration on Canine Purkinje fibers.; value ranges from -18 - -4; type: organism-based, Canis lupus familiaris, Purkinje fiber; settings: dog, in vitro
Canis familiaris [24] = species on record: Canis familiaris; assay: The maximum percent change in action potential (Vmax ) at concentration observed (100 uM was tested on Canine Purkinje fibers.; set-up: species or system Canis lupus familiaris, Purkinje fiber; settings: dog; in short: as §3
Canis familiaris [25] = species on record: Canis familiaris; assay: Maximum percent change in conduction time (CT) at 100 uM concentration tested on Canine ventricular muscle fibre; value ranges from 6-27; type: functional, Canis lupus familiaris, Muscle tissue; in short: as §2
Canis familiaris [26] = species on record: Canis familiaris; assay: Maximum percent change in repolarization at 1 uM concentration on Canine Purkinje fibers.; type: functional, Canis lupus familiaris, Purkinje fiber; in short: as §1
Canis familiaris [27] = species on record: Canis familiaris; assay: Percent change in repolarization at 10 Purkinje fibers.; value ranges from -6 -2; type: functional, Canis lupus familiaris, Purkinje fiber; in short: as §3
Canis familiaris [28] = species on record: Canis familiaris; assay: Percent change from control in the functional refractory period (FRP) at 10 uM conc. on Canine ventricular muscle fibre.; value ranges from -1 - 16; set-up: species or system Canis lupus familiaris, Muscle tissue; in short: as §2
Canis familiaris [29] = species on record: Canis familiaris; assay: Maximum percent change in functional refractory period (FRP) at 100 uM on Canine ventricular muscle fibre.; value ranges from -3 - 26; set-up: species or system Canis lupus familiaris, Muscle tissue; in short: as §2
Canis familiaris [30] = species on record: Canis familiaris; assay: Maximum Percent change from control in the rate of rise of phase 0 of the action potential at 1 uM concentration on Canine Purkinje fibers.; set-up: species or system Canis lupus familiaris, Purkinje fiber; in short: as §1

- Vmax (Canis familiaris [1]): -6.3%
- Vmax (Canis familiaris [2]): -3%
- Vmax (Canis familiaris [3]): -42%
- Vmax (Canis familiaris [4]): -17%
SMILES: CCN(CC)CCNC(=O)c1[nH]c(C)c(C)c1C
- CT (Canis familiaris [5]): 7%
- CT (Canis familiaris [6]): -5%
- CT (Canis familiaris [7]): Minimal
- APD95 (Canis familiaris [8]): -9%
- APD95 (Canis familiaris [9]): 12%
- APD95 (Canis familiaris [10]): 19.7%
- FRP (Canis familiaris [11]): 24%
- FRP (Canis familiaris [12]): 24%
- EC20 (Cavia porcellus [13]): Not reached

- Vmax (Canis familiaris [14]): -11%
- Vmax (Canis familiaris [3]): -45%
- Vmax (Canis familiaris [15]): -20% and -26%
SMILES: CCN(CC)CCCNC(=O)c1cc2cccc(O)c2[nH]1
- CT (Canis familiaris [5]): -8%
- CT (Canis familiaris [16]): -23%
- CT (Canis familiaris [17]): -3%
- APD95 (Canis familiaris [8]): -53%
- APD95 (Canis familiaris [9]): -14%
- APD95 (Canis familiaris [18]): -10%
- FRP (Canis familiaris [19]): 8%
- FRP (Canis familiaris [20]): 9%
- FRP (Canis familiaris [21]): 19%
- EC20 (Cavia porcellus [22]): 36 µM

- Vmax (Canis familiaris [23]): -10.5%
- Vmax (Canis familiaris [24]): -19%
- Vmax (Canis familiaris [15]): -22% and -26%
- Vmax (Canis familiaris [30]): -14%
SMILES: CCN(CC)CCNC(=O)c1cccc2[nH]ccc12
- CT (Canis familiaris [25]): 14.7%
- CT (Canis familiaris [7]): Minimal
- APD95 (Canis familiaris [8]): -25%
- APD95 (Canis familiaris [26]): -6%
- APD95 (Canis familiaris [9]): -20%
- APD95 (Canis familiaris [27]): -3%
- FRP (Canis familiaris [28]): 6.3%
- FRP (Canis familiaris [29]): 10.7%
